Source: ChEMBL document CHEMBL1629657, “In vitro antimicrobial activity of a new cephalosporin, ceftaroline, and determination of quality control ranges for MIC testing” (2009)

Legend:
Assay type in all cases: functional
[1] = tested on: Providencia rettgeri; test: Antimicrobial activity against Proteus rettgeri by broth microdilution method
In short: (§1)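 Clinical isolates were tested by CLSI broth microdilution in unsupplemented cation-adjusted Mueller-Hinton broth. The read-out was the MIC, reported as MIC90 (μg/ml) per species or phenotypic group. Ceftriaxone, levofloxacin and imipenem were run in parallel as comparators.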

[2] = tested on: Streptococcus viridans; test: Antimicrobial activity against Streptococcus viridans group clinical isolate by broth microdilution method
In short: (§2)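 Streptococcal isolates were tested by CLSI broth microdilution in cation-adjusted Mueller-Hinton broth supplemented with 3% lysed horse blood. The read-out was the MIC, with MIC90 (μg/ml) reported per group. Ceftriaxone, levofloxacin and imipenem served as comparators.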

[3] = tested on: Streptococcus pneumoniae; test: Antimicrobial activity against penicillin-susceptible Streptococcus pneumoniae by broth microdilution method; in short: as §2
[4] = tested on: Escherichia coli; test: Antimicrobial activity against ESBL-positive Escherichia coli by broth microdilution method; in short: as §1
[5] = tested on: Staphylococcus aureus; test: Antimicrobial activity against methicillin-resistant Staphylococcus aureus by broth microdilution method
In short: (§3)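 Isolates of the stated resistance phenotype were tested by CLSI broth microdilution in unsupplemented cation-adjusted Mueller-Hinton broth. Ceftaroline was compared with ceftriaxone, levofloxacin and imipenem. Activity was expressed as MICs (MIC90 in μg/ml).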

[6] = tested on: Streptococcus pneumoniae; test: Antimicrobial activity against penicillin-intermediate Streptococcus pneumoniae by broth microdilution method
In short: (§4)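 CLSI broth microdilution in cation-adjusted Mueller-Hinton broth with 3% lysed horse blood, against streptococcal clinical isolates of the stated phenotype. Ceftaroline was compared with ceftriaxone, levofloxacin and imipenem. Activity was expressed as MICs (MIC90 in μg/ml).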

[7] = tested on: Providencia stuartii; test: Antimicrobial activity against Proteus stuartii by broth microdilution method; in short: as §1
[8] = tested on: Morganella morganii; test: Antimicrobial activity against Morganella morganii by broth microdilution method; in short: as §1
[9] = tested on: Klebsiella pneumoniae; test: Antimicrobial activity against ESBL-positive Klebsiella pneumoniae by broth microdilution method; in short: as §1
[10] = tested on: Haemophilus influenzae; test: Antimicrobial activity against beta-lactamase-positive Haemophilus influenzae by broth microdilution method
In short: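 H. influenzae isolates were tested by CLSI broth microdilution using Haemophilus test medium. The MIC was read and MIC90 (μg/ml) reported for the group. Ceftriaxone, levofloxacin and imipenem served as comparators.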

[11] = tested on: Shigella sp.; test: Antimicrobial activity against Shigella spp. by broth microdilution method; in short: as §1
[12] = tested on: Salmonella sp.; test: Antimicrobial activity against Salmonella spp. by broth microdilution method; in short: as §1
[13] = tested on: Klebsiella pneumoniae; test: Antimicrobial activity against ESBL-negative Klebsiella pneumoniae by broth microdilution method; in short: as §1
[14] = tested on: Streptococcus pyogenes; test: Antimicrobial activity against macrolide-resistant Streptococcus pyogenes by broth microdilution method; in short: as §4
[15] = tested on: Escherichia coli; test: Antimicrobial activity against ESBL-negative Escherichia coli by broth microdilution method; in short: as §1
[16] = tested on: Enterococcus faecalis; test: Antimicrobial activity against Enterococcus faecalis by broth microdilution method; in short: as §1
[17] = tested on: Pseudomonas aeruginosa; test: Antimicrobial activity against Pseudomonas aeruginosa by broth microdilution method; in short: as §1
[18] = tested on: Proteus mirabilis; test: Antimicrobial activity against Proteus mirabilis by broth microdilution method; in short: as §1
[19] = tested on: Streptococcus pyogenes; test: Antimicrobial activity against macrolide-susceptible Streptococcus pyogenes by broth microdilution method; in short: as §4
[20] = tested on: Moraxella catarrhalis; test: Antimicrobial activity against Moraxella catarrhalis by broth microdilution method; in short: as §1
[21] = tested on: Haemophilus influenzae; test: Antimicrobial activity against beta-lactamase-negative ampicillin resistant Haemophilus influenzae by broth microdilution method
In short: (§5)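 CLSI broth microdilution in Haemophilus test medium (cation-adjusted Mueller-Hinton base) against clinical H. influenzae isolates of the stated phenotype. Ceftaroline was compared with ceftriaxone, levofloxacin and imipenem. Activity was expressed as MICs (MIC90 in μg/ml).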

[22] = tested on: Haemophilus influenzae; test: Antimicrobial activity against beta-lactamase-negative Haemophilus influenzae by broth microdilution method; in short: as §5
[23] = tested on: Listeria monocytogenes; test: Antimicrobial activity against Listeria monocytogenes by broth microdilution method; in short: as §1
[24] = tested on: Staphylococcus; test: Antimicrobial activity against methicillin-susceptible coagulase-negative Staphylococcus by broth microdilution method; in short: as §1
[25] = tested on: Klebsiella aerogenes; test: Antimicrobial activity against ESBL-negative Enterobacter aerogenes by broth microdilution method; in short: as §1
[26] = tested on: Serratia marcescens; test: Antimicrobial activity against Serratia marcescens by broth microdilution method; in short: as §1
[27] = tested on: Stenotrophomonas maltophilia; test: Antimicrobial activity against Stenotrophomonas maltophilia by broth microdilution method; in short: as §1
[28] = tested on: Staphylococcus aureus; test: Antimicrobial activity against methicillin-susceptible Staphylococcus aureus by broth microdilution method; in short: as §1
[29] = tested on: Streptococcus agalactiae; test: Antimicrobial activity against Streptococcus agalactiae by broth microdilution method; in short: as §2
[30] = tested on: Enterococcus faecium; test: Antimicrobial activity against Enterococcus faecium by broth microdilution method; in short: as §1
[31] = tested on: Enterococcus faecalis; test: Antimicrobial activity against vancomycin-susceptible Enterococcus faecalis by broth microdilution method; in short: as §1
[32] = tested on: Burkholderia cepacia; test: Antimicrobial activity against Burkholderia cepacia by broth microdilution method; in short: as §1
[33] = tested on: Streptococcus pneumoniae; test: Antimicrobial activity against penicillin-resistant Streptococcus pneumoniae by broth microdilution method; in short: as §4
[34] = tested on: Staphylococcus aureus; test: Antimicrobial activity against vancomycin-intermediate Staphylococcus aureus by broth microdilution method; in short: as §1
[35] = tested on: Corynebacterium jeikeium; test: Antimicrobial activity against Corynebacterium jeikeium by broth microdilution method; in short: as §1
[36] = tested on: Enterococcus faecium; test: Antimicrobial activity against vancomycin-susceptible Enterococcus faecium by broth microdilution method; in short: as §1
[37] = tested on: Streptococcus pneumoniae; test: Antimicrobial activity against levofloxacin-resistant Streptococcus pneumoniae by broth microdilution method; in short: as §4
[38] = tested on: Proteus vulgaris; test: Antimicrobial activity against Proteus vulgaris by broth microdilution method; in short: as §1
[39] = tested on: Enterobacter cloacae; test: Antimicrobial activity against ESBL-negative Enterobacter cloacae by broth microdilution method; in short: as §1
[40] = tested on: Staphylococcus aureus; test: Antimicrobial activity against vancomycin-resistant Staphylococcus aureus by broth microdilution method; in short: as §3
[41] = tested on: Staphylococcus; test: Antimicrobial activity against methicillin-resistant coagulase-negative Staphylococcus by broth microdilution method; in short: as §3
[42] = tested on: Pseudomonas aeruginosa; test: Antimicrobial activity against multidrug resistant Pseudomonas aeruginosa by broth microdilution method; in short: as §3

C[C@H]1COc2c(N3CCN(C)CC3)c(F)cc3c(=O)c(C(=O)O)cn1c23.C[C@H]1COc2c(N3CCN(C)CC3)c(F)cc3c(=O)c(C(=O)O)cn1c23.O [LEVOFLOXACIN]
1 µg/mL: MIC50 [2] | MIC50 [3] | MIC50 [6] | MIC90 [6] | MIC50 [16] | MIC [23] | MIC50 [23] | MIC90 [23] | MIC50 [27] | MIC50 [29] | MIC90 [29] | MIC [31] | MIC50 [31] | MIC50 [32] | MIC50 [33] | MIC90 [33]
0.12 µg/mL: MIC50 [1] | MIC50 [7] | MIC50 [26]
32 µg/mL: MIC90 [4] | MIC90 [16] | MIC90 [32] | MIC90 [34] | MIC50 [42]
0.06 µg/mL: MIC50 [8] | MIC90 [11] | MIC90 [12] | MIC50 [13] | MIC90 [21] | MIC50 [25] | MIC90 [38] | MIC90 [39]
2 µg/mL: MIC90 [2] | MIC90 [3] | MIC50 [17] | MIC90 [19] | MIC50 [36]
> 32 µg/mL: MIC90 [1] | MIC90 [5] | MIC90 [7] | MIC90 [17] | MIC50 [30] | MIC90 [30] | MIC90 [31] | MIC50 [35] | MIC90 [35] | MIC90 [36] | MIC90 [37] | MIC90 [41]
8 µg/mL: MIC50 [5] | MIC90 [8] | MIC90 [9] | MIC90 [28] | MIC50 [41]
16 µg/mL: MIC90 [24] | MIC90 [27] | MIC50 [34] | MIC50 [37] | MIC [40]
0.25 µg/mL: MIC50 [4] | MIC90 [15] | MIC90 [18] | MIC50 [24] | MIC90 [26] | MIC50 [28]
0.03 µg/mL: MIC50 [10] | MIC90 [10] | MIC50 [11] | MIC [12] | MIC50 [12] | MIC50 [15] | MIC [18] | MIC50 [18] | MIC50 [20] | MIC90 [20] | MIC50 [21] | MIC50 [22] | MIC90 [22] | MIC50 [38] | MIC50 [39]
0.5 µg/mL: MIC50 [9] | MIC90 [13] | MIC [14] | MIC50 [14] | MIC90 [14] | MIC50 [19] | MIC90 [25]
